Calls of active or inactive are those of the source. The calls are words filed in the database; no cut-off is given here.
Experiments:
SH-SY5Y [1] = assay: Neuroprotective activity against oxygen glucose deprivation-induced cell death in human SH-SY5Y cells assessed as increase in cell viability at 10 uM treated at beginning of 24 hrs reoxygenation period by MTT assay; assay type: functional, cell-based
Method in brief: (§1)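 SH-SY5Y cells seeded at 2 × 10⁴ cells/well. Medium replaced by glucose-free EBSS (pH 7.4), then 1 h hypoxia (85% N₂, 10% H₂, 5% CO₂, 37 °C). Reoxygenated under normal culture for 24 h, compound added at start of reoxygenation. MTT read at 490 nm, given as % of non-OGD control. Mean ± SEM from three independent experiments.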

SH-SY5Y [2] = assay: Neuroprotective activity in human SH-SY5Y cells assessed as reduction in oxygen glucose deprivation-induced morphological damage at 5 to 10 uM treated at beginning of 24 hrs reoxygenation period; assay type: functional, cell-based
Method in brief: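 SH-SY5Y cells exposed to 1 h OGD in glucose-free EBSS (pH 7.4) under 85% N₂/10% H₂/5% CO₂ at 37 °C, then 24 h reoxygenation. Compound added after OGD at reoxygenation onset. Dendrite fragmentation and cell number assessed by morphological observation.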

SH-SY5Y [3] = assay: Neuroprotective activity against oxygen glucose deprivation-induced cell death in human SH-SY5Y cells assessed as cell viability at 10 uM treated at beginning of 24 hrs reoxygenation period by MTT assay (reference value: 55.05 +/- 2.03%); assay type: functional; conditions: read-out: Activity; method in brief: as §1
SH-SY5Y [4] = assay: Neuroprotective activity against oxygen glucose deprivation-induced cell death in human SH-SY5Y cells assessed as increase in cell viability treated at beginning of 24 hrs reoxygenation period by MTT assay; assay type: functional, cell-based; method in brief: as §1
SH-SY5Y [5] = assay: Cytotoxicity against human SH-SY5Y cells at 1 to 10 uM after 24 hrs by MTT assay; assay type: cell-based
Method in brief: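 SH-SY5Y cells grown in 1:1 MEM/F12 with 10% FBS and penicillin/streptomycin at 37 °C, 5% CO₂. Seeded at 2 × 10⁴ cells/well. Normal cells without OGD exposed to compound. Viability by MTT: 3 h at 37 °C in dark, formazan dissolved in DMSO, absorbance at 490 nm.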

Rattus norvegicus [6] = assay: Neuroprotective activity against middle cerebral artery occlusion-induced Sprague-Dawley rat ischemic stroke model assessed as decrease in brain infarct volume at 10 mg/kg, iv dosed 2 hrs post onset of ischemia measured after 24 hrs of reperfusion by TTC staining based assay relative to control; assay type: functional; parameters: scale not given: the % may be the effect or the level left
Method in brief: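 Male Sprague-Dawley rats, 230–280 g, under chloral hydrate (400 mg/kg i.p.). Left MCA occluded 2 h by 4-0 nylon filament, then reperfused; body temperature kept at 37.0 ± 0.5 °C. Edaravone as positive control. After 24 h reperfusion, 2 mm coronal sections stained with 1% TTC for 15 min, then fixed in 4% paraformaldehyde. White tissue scored as infarct. n = 11–14.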

Rattus norvegicus [7] = assay: Neuroprotective activity against middle cerebral artery occlusion-induced Sprague-Dawley rat ischemic stroke model assessed as reduction in neurological score at 10 mg/kg, iv dosed 2 hrs post onset of ischemia measured after 24 hrs of reperfusion […]; assay type: functional, organism-based
Method in brief: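 Male Sprague-Dawley rats, 230–280 g, given 2 h filament MCAO under chloral hydrate anaesthesia, then reperfused. Edaravone as positive control. After 24 h reperfusion, deficits rated by modified Neurological Severity Score on an 18-point scale (motor, visual, tactile); higher means worse. n = 11–14.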

SMILES	Activity (SH-SY5Y [1])	Activity (SH-SY5Y [2])	viability at 10 µM (SH-SY5Y [3])	Activity (SH-SY5Y [4])	Activity (SH-SY5Y [5])	Activity (Rattus norvegicus [6])	Activity (Rattus norvegicus [7])
C[C@H]1C(=O)CC[C@@H]2[C@]1(C)CC[C@H]1[C@@]2(C)CC[C@@]2(C)[C@@H]3C[C@](C)(COC(=O)/C=C/c4ccc(O)c(O)c4)CC[C@]3(C)CC[C@]12C	Active	Active	115%	Dose-dependent effect	Non-Toxic	14.2%	Active
C[C@H]1C(=O)CC[C@@H]2[C@]1(C)CC[C@H]1[C@@]2(C)CC[C@@]2(C)[C@@H]3C[C@](C)(COC(=O)/C=C/c4ccc(O)cc4)CC[C@]3(C)CC[C@]12C	inactive	–	–	–	–	–	–

— ChEMBL document CHEMBL3994571, “Caffeoyl Triterpenoid Esters as Potential Anti-ischemic Stroke Agents from Celastrus orbiculatus” (J Nat Prod, 2016)
